# Experimental data as given in ChEMBL document CHEMBL1821569, “Synthesis of novel 1,2,5-trisubstituted benzimidazoles as potential antitumor agents” (2011).
# Columns and labels:
# Assay type in all cases: functional
# EKVX = assay: Antitumor activity against human EKVX cells after 48 hrs by SRB assay
# Outline: (§1)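 NCI 60-cell-line secondary screen. Cells were exposed continuously to drug for 48 h at five concentration levels (100, 10, 1.0, 0.1 and 0.01). Growth was estimated by sulforhodamine B protein staining. GI50 is the concentration giving a 50% reduction in net protein increase versus untreated control cells over the incubation. TGI (total growth inhibition) and LC50 (50% cell kill) were also derived.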
# MOLT-4 = assay: Antitumor activity against human MOLT4 cells after 48 hrs by SRB assay; conditions: MOLT-4, 48 h; outline: as §1
# RPMI-8226 = assay: Antitumor activity against human RPMI8226 cells after 48 hrs by SRB assay; conditions: RPMI-8226, 48 h; outline: as §1
# NCI-H522 = assay: Antitumor activity against human NCI-H522 cells after 48 hrs by SRB assay; conditions: NCI-H522, 48 h; outline: as §1
# K562 = assay: Antitumor activity against human K562 cells after 48 hrs by SRB assay; conditions: K562, 48 h; outline: as §1
# NCI-H322M = assay: Antitumor activity against human NCI-H322M cells after 48 hrs by SRB assay; outline: as §1
# A549 = assay: Antitumor activity against human A549 cells after 48 hrs by SRB assay; conditions: A549, 48 h; outline: as §1
# HCT-15 = assay: Antitumor activity against human HCT15 cells after 48 hrs by SRB assay; conditions: HCT-15, 48 h; outline: as §1
# SF-295 = assay: Antitumor activity against human SF295 cells after 48 hrs by SRB assay; conditions: SF-295, 48 h; outline: as §1
# SF-268 = assay: Antitumor activity against human SF268 cells after 48 hrs by SRB assay; conditions: SF-268, 48 h; outline: as §1
# SNB-19 = assay: Antitumor activity against human SNB19 cells after 48 hrs by SRB assay; conditions: SNB-19, 48 h; outline: as §1
# SNB-75 = assay: Antitumor activity against human SNB75 cells after 48 hrs by SRB assay; conditions: SNB-75, 48 h; outline: as §1
# LOX IMVI = assay: Antitumor activity against human LOXIMVI cells after 48 hrs by SRB assay; outline: as §1
# Malme-3M = assay: Antitumor activity against human MALME-3M cells after 48 hrs by SRB assay; outline: as §1
# MDA-MB-435 = assay: Antitumor activity against human MDA-MB-435 cells after 48 hrs by SRB assay; conditions: MDA-MB-435, 48 h; outline: as §1
# SK-MEL-5 = assay: Antitumor activity against human SK-MEL-5 cells after 48 hrs by SRB assay; conditions: SK-MEL-5, 48 h; outline: as §1
# UACC-257 = assay: Antitumor activity against human UACC257 cells after 48 hrs by SRB assay; conditions: UACC-257, 48 h
# Outline: (§2)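 NCI 60-cell-line secondary screen. Continuous 48 h exposure at five concentration levels. Cell growth estimated by sulforhodamine B protein staining. GI50 taken as the concentration giving 50% reduction in net protein increase relative to untreated control cells over the incubation. TGI (total growth inhibition) and LC50 (50% cell kill) were also derived.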
# UACC-62 = assay: Antitumor activity against human UACC62 cells after 48 hrs by SRB assay; conditions: UACC-62, 48 h; outline: as §2
# M14 = assay: Antitumor activity against human M14 cells after 48 hrs by SRB assay; conditions: M14, 48 h; outline: as §1
# SK-MEL-28 = assay: Antitumor activity against human SK-MEL-28 cells after 48 hrs by SRB assay; conditions: SK-MEL-28, 48 h; outline: as §1
# OVCAR-8 = assay: Antitumor activity against human OVCAR8 cells after 48 hrs by SRB assay; conditions: OVCAR-8, 48 h; outline: as §1
# OVCAR-5 = assay: Antitumor activity against human OVCAR5 cells after 48 hrs by SRB assay; conditions: OVCAR-5, 48 h; outline: as §1
# CAKI-1 = assay: Antitumor activity against human Caki1 cells after 48 hrs by SRB assay; conditions: CAKI-1, 48 h; outline: as §1
# RXF 393 = assay: Antitumor activity against human RXF393 cells after 48 hrs by SRB assay; conditions: RXF 393, 48 h; outline: as §1
# TK-10 = assay: Antitumor activity against human TK10 cells after 48 hrs by SRB assay; conditions: TK-10, 48 h; outline: as §2
# UO-31 = assay: Antitumor activity against human UO31 cells after 48 hrs by SRB assay; conditions: UO-31, 48 h; outline: as §2
# 786-0 = assay: Antitumor activity against human 786-0 cells after 48 hrs by SRB assay; conditions: 786-0, 48 h; outline: as §1
# MDA-MB-231 = assay: Antitumor activity against human MDA-MB-231 cells after 48 hrs by SRB assay; conditions: MDA-MB-231, 48 h; outline: as §1
# BT-549 = assay: Antitumor activity against human BT549 cells after 48 hrs by SRB assay; conditions: BT-549, 48 h; outline: as §1
# T47D = assay: Antitumor activity against human T47D cells after 48 hrs by SRB assay; outline: as §2
# MDA-MB-468 = assay: Antitumor activity against human MDA-MB-468 cells after 48 hrs by SRB assay; conditions: MDA-MB-468, 48 h; outline: as §1
# [1] = read-out: LC50 (the source's name)
smiles,measurement,setting,value
COC(=O)c1ccc2c(c1)nc(-c1ccc(Cl)cc1)n2-c1cc(C(C)(C)C)[nH]n1,GI50,EKVX,3.06 µM
same,LC50 (50% cell kill),EKVX,> 100 µM
same,TGI,EKVX,> 100 µM
same,GI50,MOLT-4,5.48 µM
same,LC50 (50% net cell kill),MOLT-4,> 100 µM
same,TGI,MOLT-4,> 100 µM
same,GI50,RPMI-8226,3.93 µM
same,TGI,RPMI-8226,19 µM
same,CC50,RPMI-8226; [1],> 100 µM
same,GI50,NCI-H522,3.21 µM
same,LC50 (50% cell kill),NCI-H522,> 100 µM
same,TGI,NCI-H522,20.3 µM
same,GI50,K562,4.2 µM
same,TGI,K562,> 100 µM
same,CC50,K562; [1],> 100 µM
same,GI50,NCI-H322M,10.4 µM
same,LC50 (50% cell kill),NCI-H322M,> 100 µM
same,TGI,NCI-H322M,86.4 µM
same,GI50,A549,4.03 µM
same,TGI,A549,94.5 µM
same,CC50,A549; [1],> 100 µM
same,GI50,HCT-15,4.36 µM
same,LC50 (50% cell kill),HCT-15,> 100 µM
same,TGI,HCT-15,> 100 µM
same,GI50,SF-295,2.48 µM
same,TGI,SF-295,8.98 µM
same,CC50,SF-295; [1],> 100 µM
same,GI50,SF-268,3.29 µM
same,TGI,SF-268,17.8 µM
same,CC50,SF-268; [1],> 100 µM
same,GI50,SNB-19,4.31 µM
same,TGI,SNB-19,> 100 µM
same,CC50,SNB-19; [1],> 100 µM
same,GI50,SNB-75,2.14 µM
same,TGI,SNB-75,12.6 µM
same,CC50,SNB-75; [1],> 100 µM
same,GI50,LOX IMVI,3.7 µM
same,TGI,LOX IMVI,14.5 µM
same,CC50,LOX IMVI; [1],0.429 µM
same,GI50,Malme-3M,3.25 µM
same,TGI,Malme-3M,15.6 µM
same,CC50,Malme-3M; [1],> 100 µM
same,GI50,MDA-MB-435,1.19 µM
same,TGI,MDA-MB-435,5 µM
same,CC50,MDA-MB-435; [1],0.505 µM
same,GI50,SK-MEL-5,2.02 µM
same,TGI,SK-MEL-5,5.1 µM
same,CC50,SK-MEL-5; [1],0.186 µM
same,GI50,UACC-257,4.97 µM
same,TGI,UACC-257,22.9 µM
same,CC50,UACC-257; [1],0.967 µM
same,GI50,UACC-62,2.01 µM
same,TGI,UACC-62,7.78 µM
same,CC50,UACC-62; [1],0.463 µM
same,GI50,M14,2.9 µM
same,TGI,M14,8.22 µM
same,CC50,M14; [1],0.758 µM
same,GI50,SK-MEL-28,3.38 µM
same,TGI,SK-MEL-28,15.5 µM
same,CC50,SK-MEL-28; [1],0.552 µM
same,GI50,OVCAR-8,7.33 µM
same,TGI,OVCAR-8,58.2 µM
same,CC50,OVCAR-8; [1],> 100 µM
same,GI50,OVCAR-5,12.9 µM
same,TGI,OVCAR-5,60.1 µM
same,CC50,OVCAR-5; [1],> 100 µM
same,GI50,CAKI-1,2.25 µM
same,TGI,CAKI-1,12.8 µM
same,CC50,CAKI-1; [1],> 100 µM
same,GI50,RXF 393,1.57 µM
same,TGI,RXF 393,5.77 µM
same,CC50,RXF 393; [1],0.569 µM
same,GI50,TK-10,6.94 µM
same,TGI,TK-10,> 100 µM
same,CC50,TK-10; [1],> 100 µM
same,GI50,UO-31,3.35 µM
same,TGI,UO-31,44.1 µM
same,CC50,UO-31; [1],> 100 µM
same,GI50,786-0,3.62 µM
same,TGI,786-0,32 µM
same,CC50,786-0; [1],> 100 µM
same,GI50,MDA-MB-231,4.62 µM
same,TGI,MDA-MB-231,27 µM
same,CC50,MDA-MB-231; [1],> 100 µM
same,GI50,BT-549,3.35 µM
same,TGI,BT-549,11.2 µM
same,CC50,BT-549; [1],0.595 µM
same,GI50,T47D,3.64 µM
same,TGI,T47D,> 100 µM
same,CC50,T47D; [1],> 100 µM
same,GI50,MDA-MB-468,2.4 µM
same,TGI,MDA-MB-468,7.98 µM
same,CC50,MDA-MB-468; [1],> 100 µM
